The text below walks through data of ChEMBL document CHEMBL2157866, “Virtual screening and computational optimization for the discovery of covalent prolyl oligopeptidase inhibitors with activity in human cells” (J Med Chem, 2012).

Activity calls are given as the source filed them. The calls are words filed in the database; no cut-off is given here. A value given as a limit tells only on which side of the number the result lay.

In test [1] the target is Dipeptidyl peptidase 4 (Homo sapiens) (UniProt P27487). Briefly: Inhibition DPP4 in human HCEC cell extracts using Gly-Pro-AMC substrate at 100 uM incubated for 30 mins by fluorimetric assay. The gist of the method:
(§1)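 Cells grown to confluence in DMEM with 4.5 g/L glucose (10% FCS for HCEC, 5% FCS for glioblastoma lines), then lysed in PBS with 0.1% Triton X-100. Inhibitor (methanol stock diluted in water) preincubated 5–10 min at room temperature in duplicate wells. Gly-Pro-AMC added at 10 μM final; fluorescence increase (ex/em 360/460 nm) read for 30 min at 37 °C.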

For test [2] the target is unchanged. Description: Inhibition DPP4 in human LNZ308 cell extracts using Gly-Pro-AMC substrate at 100 uM incubated for 30 mins by fluorimetric assay. An outline of the steps:
as §1

Test [3] deals with Prolyl endopeptidase FAP (Homo sapiens) (UniProt Q12884). Briefly: Inhibition at human recombinant FAPalpha at 100 uM. The gist of the method: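 Recombinant human FAPα diluted in PBS with 1 mg/mL BSA. Setup as for cell extracts: inhibitor preincubated 5–10 min at room temperature, then Z-Gly-Pro-AMC at 10 μM final. AMC fluorescence (ex/em 360/460 nm) recorded for 30 min at 37 °C.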
Sequence of Prolyl endopeptidase FAP (Homo sapiens) (Q12884 whole entry): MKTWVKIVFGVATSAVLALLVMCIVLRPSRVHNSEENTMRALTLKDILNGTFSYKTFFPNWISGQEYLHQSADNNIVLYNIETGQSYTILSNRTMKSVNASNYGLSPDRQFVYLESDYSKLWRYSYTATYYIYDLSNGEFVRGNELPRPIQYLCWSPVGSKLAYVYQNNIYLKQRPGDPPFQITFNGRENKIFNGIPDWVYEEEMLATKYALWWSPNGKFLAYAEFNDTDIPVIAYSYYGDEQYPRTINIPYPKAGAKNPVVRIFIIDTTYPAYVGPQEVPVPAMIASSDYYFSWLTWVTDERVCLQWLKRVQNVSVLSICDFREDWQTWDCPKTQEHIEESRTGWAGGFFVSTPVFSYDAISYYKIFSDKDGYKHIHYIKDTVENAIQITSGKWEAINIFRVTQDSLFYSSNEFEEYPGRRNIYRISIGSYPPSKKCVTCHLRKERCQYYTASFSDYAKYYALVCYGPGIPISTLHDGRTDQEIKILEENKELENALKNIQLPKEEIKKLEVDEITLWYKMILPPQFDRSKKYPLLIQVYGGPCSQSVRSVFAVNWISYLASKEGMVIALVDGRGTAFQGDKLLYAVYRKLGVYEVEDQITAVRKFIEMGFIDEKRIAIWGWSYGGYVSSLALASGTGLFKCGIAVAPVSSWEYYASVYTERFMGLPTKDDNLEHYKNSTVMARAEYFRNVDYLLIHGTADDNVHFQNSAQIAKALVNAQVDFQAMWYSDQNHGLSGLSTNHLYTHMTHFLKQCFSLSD

Test [4] deals with Dipeptidyl peptidase 4 (Homo sapiens) (UniProt P27487). Briefly: Inhibition DPP4 in human LN18 cell extracts using Gly-Pro-AMC substrate at 100 uM incubated for 30 mins by fluorimetric assay. An outline of the steps: as §1
Sequence of Dipeptidyl peptidase 4 (Homo sapiens) (P27487 whole entry, looked up): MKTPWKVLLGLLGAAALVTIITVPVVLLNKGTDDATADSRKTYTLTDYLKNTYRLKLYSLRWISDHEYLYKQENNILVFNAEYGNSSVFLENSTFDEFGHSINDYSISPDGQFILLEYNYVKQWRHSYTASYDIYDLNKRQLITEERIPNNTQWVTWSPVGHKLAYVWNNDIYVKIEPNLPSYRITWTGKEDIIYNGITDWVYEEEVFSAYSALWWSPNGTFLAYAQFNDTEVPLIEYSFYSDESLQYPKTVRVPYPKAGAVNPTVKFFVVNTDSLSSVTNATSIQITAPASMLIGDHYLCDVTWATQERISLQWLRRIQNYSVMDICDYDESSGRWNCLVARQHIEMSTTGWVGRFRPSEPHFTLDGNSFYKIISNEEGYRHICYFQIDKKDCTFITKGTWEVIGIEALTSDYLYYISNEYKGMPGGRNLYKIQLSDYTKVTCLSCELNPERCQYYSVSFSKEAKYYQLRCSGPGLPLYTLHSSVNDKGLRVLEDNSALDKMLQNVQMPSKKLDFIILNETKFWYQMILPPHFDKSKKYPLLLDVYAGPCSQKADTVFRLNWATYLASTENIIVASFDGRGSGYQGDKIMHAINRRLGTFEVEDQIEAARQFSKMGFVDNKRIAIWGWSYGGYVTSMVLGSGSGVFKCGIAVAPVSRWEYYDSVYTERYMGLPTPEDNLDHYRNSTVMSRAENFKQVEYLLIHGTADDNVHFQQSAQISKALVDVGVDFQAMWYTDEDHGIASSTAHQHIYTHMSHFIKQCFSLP
Test [5] has the same target. Description: Inhibition DPP4 in human LN229 cell extracts using Gly-Pro-AMC substrate at 100 uM incubated for 30 mins by fluorimetric assay. The gist of the method:
as §1

The target of test [6] is T1, Prolyl endopeptidase (Homo sapiens) (UniProt P48147).
T1 sequence (whole entry): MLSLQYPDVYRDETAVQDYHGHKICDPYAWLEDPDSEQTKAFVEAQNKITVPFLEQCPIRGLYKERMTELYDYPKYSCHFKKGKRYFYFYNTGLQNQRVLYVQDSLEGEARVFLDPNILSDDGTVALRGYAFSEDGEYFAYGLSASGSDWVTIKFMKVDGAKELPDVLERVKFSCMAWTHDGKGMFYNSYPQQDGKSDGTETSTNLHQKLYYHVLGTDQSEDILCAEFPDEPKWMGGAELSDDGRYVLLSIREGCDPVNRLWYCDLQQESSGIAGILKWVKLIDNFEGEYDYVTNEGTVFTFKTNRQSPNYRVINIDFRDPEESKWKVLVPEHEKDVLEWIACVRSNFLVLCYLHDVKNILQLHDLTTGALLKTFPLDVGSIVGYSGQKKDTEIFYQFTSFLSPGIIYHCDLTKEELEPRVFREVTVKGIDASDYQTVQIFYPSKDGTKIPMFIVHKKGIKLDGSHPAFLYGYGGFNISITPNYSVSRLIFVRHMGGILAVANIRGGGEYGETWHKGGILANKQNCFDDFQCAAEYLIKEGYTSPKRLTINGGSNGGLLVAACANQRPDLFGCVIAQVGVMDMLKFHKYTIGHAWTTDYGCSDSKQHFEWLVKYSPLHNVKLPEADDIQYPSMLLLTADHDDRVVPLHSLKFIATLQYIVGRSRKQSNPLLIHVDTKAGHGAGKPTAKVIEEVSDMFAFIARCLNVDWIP
Description: Inhibition of POP in intact human LN229 cells using Cbz-Gly-Pro-AMC substrate at 100 uM incubated for 30 mins by fluorimetric assay. The format is cell-based. The gist of the method:
(§2)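 Intact confluent monolayers kept in PBS pH 7.2–7.4 without detergent, in duplicate wells. Inhibitor added 5–10 min at room temperature before Z-Gly-Pro-AMC at 10 μM final. Fluorescence increase (ex/em 360/460 nm) followed for 30 min at 37 °C. IC50 obtained by plotting residual activity against inhibitor concentration.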

In test [7] the target is T1, Prolyl endopeptidase (Homo sapiens). Briefly: Inhibition of POP in intact human LNZ308 cells using Cbz-Gly-Pro-AMC substrate at 100 uM incubated for 30 mins by fluorimetric assay. The format is cell-based. An outline of the steps: as §2
For test [8] the target is unchanged. Briefly: Inhibition of POP in intact human HCEC cells using Cbz-Gly-Pro-AMC substrate at 100 uM incubated for 30 mins by fluorimetric assay. The format is cell-based. An outline of the steps: as §2
The target is the same in test [9]. Briefly: Inhibition of POP in intact human LN18 cells using Cbz-Gly-Pro-AMC substrate at 100 uM incubated for 30 mins by fluorimetric assay. The format is cell-based. The gist of the method: as §2
Test [10] shares this target. Briefly: Inhibition of POP in human LNZ308 cell extracts using Cbz-Gly-Pro-AMC substrate at 100 uM incubated for 30 mins by fluorimetric assay. An outline of the steps: (§3)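 Confluent monolayers (DMEM, 4.5 g/L glucose; 10% FCS for HCEC, 5% FCS for LN18/LN229/LNZ308) lysed in PBS containing 0.1% Triton X-100. Inhibitor preincubated 5–10 min at room temperature in duplicate wells. Z-Gly-Pro-AMC added at 10 μM final; fluorescence (ex/em 360/460 nm) recorded over 30 min at 37 °C. IC50 taken from residual activity plotted against decreasing inhibitor concentrations.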

Test [11] has the same target. Description: Inhibition of POP in human LN18 cell extracts using Cbz-Gly-Pro-AMC substrate at 100 uM incubated for 30 mins by fluorimetric assay. An outline of the steps: as §3
The target is the same in test [12]. Briefly: Inhibition of POP in human LN229 cell extracts using Cbz-Gly-Pro-AMC substrate at 100 uM incubated for 30 mins by fluorimetric assay. An outline of the steps: as §3
Test [13] has the same target. Briefly: Inhibition of POP in human HCEC cell extracts using Cbz-Gly-Pro-AMC substrate at 100 uM incubated for 30 mins by fluorimetric assay. An outline of the steps: as §3

In the case of `N#C[C@@H]1CCCN1C(=O)c1ccccc1C(=O)NCc1ccccc1`, the inhibition entry in test [1], in test [2], in test [4] and in test [5] was “inactive” throughout. In addition, the inhibition in test [3] was 34%.
`O=C(NCc1ccccc1)c1ccccc1C(=O)N1CCCC1`: the inhibition entry in test [1], in test [2], in test [4] and in [5] was “inactive” each time. For the same molecule, the inhibition in test [6], in [7], in test [8] and in test [9] was more than 50% each time.
Consider `O=C(NCc1ccccc1)c1ccccc1C(=O)N1CCCCC1`, for which the inhibition in [10], in [11], in test [12] and in [13] was more than 50% throughout. For the same molecule, the inhibition entry in [1], in test [2], in test [6], in test [4], in test [7] and in [8] was “inactive” throughout. Also, the inhibition result in test [5] and in test [9] was “inactive” in each case.
On to `N#C[C@@H]1CCCN1C(=O)c1cccc2c1C(=O)N(Cc1ccccc1)C2`, for which the inhibition result in [1], in [2], in test [4] and in test [5] was “inactive” throughout. For the same molecule, the inhibition in [3] was 28%.
For `O=C(c1cccc2c1C(=O)N(Cc1ccccc1)C2)N1CCCC1`, the inhibition result in test [1], in test [2], in [4] and in test [5] was “inactive” in each case. Also, the inhibition in [3] came to 11%.

By inhibition is commonly meant how much of the control response was suppressed.
